Reference: PMC2873786 (Organic & biomolecular chemistry, 2009)
Where two headings read alike, the source gives them in different places.

Key:
[1] = calculated, gas-phase; ref 18c; cited from earlier work
[2] = cited from earlier work
[3] = B3LYP calculated gas-phase O–H BDEs, ionization potentials and acidities; conditions: predicted; 5a vs 2, 6a vs 3
[4] = Spectrophotometric determination of pKa values; type: physicochemical; conditions: 298 K, 10 mM potassium phosphate, 200 mM KCl, spectrophotometry
Procedure, shortened: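 UV spectra were recorded in buffer at varied pH, blank first. Compound was added from a 25 mM ethanol stock and the pH was remeasured. Aryloxide fraction came from absorbance at λmax, normalised between low- and high-pH limits. pKa was obtained by fitting the fraction versus pH to a sigmoidal function.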

ovine COX-1 = biological target: T1, ovine COX-1 (Ovis aries, UniProt P05979); experiment: Inhibition of oCOX-1; type: biochemical; conditions: for oCOX-1 inhibition (prostaglandin biosynthesis), fold more effective than ApAP: relative to ApAP; for oCOX-1 inhibition, fold less effective than 1: relative to 1
T1 sequence (P05979 25-600): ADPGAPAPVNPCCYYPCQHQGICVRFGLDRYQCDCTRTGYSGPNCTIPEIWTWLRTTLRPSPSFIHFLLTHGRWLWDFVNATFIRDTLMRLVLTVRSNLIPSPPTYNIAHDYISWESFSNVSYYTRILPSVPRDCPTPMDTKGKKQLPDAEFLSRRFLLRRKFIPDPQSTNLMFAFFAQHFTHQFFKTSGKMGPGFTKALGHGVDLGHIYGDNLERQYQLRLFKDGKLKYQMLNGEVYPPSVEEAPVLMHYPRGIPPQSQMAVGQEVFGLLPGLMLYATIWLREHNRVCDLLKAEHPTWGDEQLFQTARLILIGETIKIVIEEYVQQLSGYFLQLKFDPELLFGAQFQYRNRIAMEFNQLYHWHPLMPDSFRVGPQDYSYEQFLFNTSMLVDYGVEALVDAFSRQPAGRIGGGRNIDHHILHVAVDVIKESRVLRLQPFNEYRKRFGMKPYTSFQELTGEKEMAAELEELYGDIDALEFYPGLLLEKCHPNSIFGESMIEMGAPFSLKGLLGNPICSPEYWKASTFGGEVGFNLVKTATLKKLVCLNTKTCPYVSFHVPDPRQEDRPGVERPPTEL
Procedure, shortened: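 Ovine COX-1 was purified from ram seminal vesicles and held 30 min on ice with 2 equiv hematin in Tris·HCl pH 8.0 plus 500 μM phenol. It was then warmed 2 min at 37 °C with compound. The reaction used [¹⁴C]arachidonic acid (0.5 μM final, prewarmed 30 s) and was started with enzyme at 5.4 nM. It was quenched after 8 s with acidic ether–methanol containing BHA. Products were resolved by radio-TLC. Activity was expressed as % of control, 4–6 values per point.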

[5] = Inhibited autoxidation of styrene; conditions: for kinh: 303 K in chlorobenzene, initiated by AMVN, styrene autoxidation; for inhibition rate constant, fold lower than for 1: relative to 1
HepG2 cells = experiment: Cytotoxicity assay with HepG2 cell line; type: cell-based, human; conditions: for intracellular ATP levels, fold control levels: HepG2, 24 h exposure; for decrease of total intracellular ATP concentration compared to control: 2 mM (highest exposure level)
Procedure, shortened: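 HepG2 cells (ATCC) were grown in DMEM with 10% FBS, non-essential amino acids, penicillin–streptomycin, pyruvate and glutamine, under 5% CO₂ at 37 °C. Cells were seeded at 10⁵ cells/mL with ethanol or water vehicle below 0.5%. Serial compound dilutions, up to 2 mM, were applied for 24 h with 2–3 replicates per dose. Cells were lysed for 5 min and ATP read by luciferin–luciferase luminescence after 10 min at room temperature. Values were taken relative to untreated control.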

[6] = Anodic peak potentials by differential pulse voltammetry; type: physicochemical; conditions: 298 K versus Ag/AgCl, at the pKa
Procedure, shortened: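 Glassy carbon working electrode (alumina-polished between trials), Ag/AgCl reference, platinum wire counter. Buffer was 10 mM potassium phosphate with KCl electrolyte, pH set with KOH or HCl. Compound was added from a 25 mM ethanol stock, pH was measured, and the solution was argon-purged 1 min. DPV used 0.05 s pulse width, 0.2 s pulse period and 10 mV/s at 298 K. […].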

oCOX-1 peroxidase = biological target: T2, oCOX-1 peroxidase (Ovis aries, UniProt P05979); experiment: Effect on reduction of PPHP to PPA; type: biochemical, ovine; conditions: for peroxidase activation at low concentration: at 100 μM, compared with 1-3; for increase in peroxidase activity of oCOX-1: at a concentration of 1 mM, PPHP to PPA
T2 sequence (P05979 25-600): T1 sequence (P05979 25-600)
Procedure, shortened: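 Ovine COX-1 was held 30 min on ice with 2 equiv hematin in Tris·HCl pH 8.0 without phenol. It was warmed 5 min at 37 °C with or without compound. PPHP (10 μM final) was prewarmed 2 min. The reaction was started with enzyme at 5.4 nM and quenched after 8 s with ice-cold ether–methanol–citric acid. The organic phase was dried under nitrogen, redissolved in 65% methanol–water, and analysed by HPLC for PPA formation.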

[7] = reference antioxidants; ref 27b; cited from earlier work
oCOX-1 = biological target: T3, oCOX-1 (Ovis aries, UniProt P05979); experiment: pH-dependent inhibition of COX-1; type: biochemical, ovine; conditions: pH 6.6 to 8.5; 0.5 mM 1; 1.0 mM 2 and 3
T3 sequence (P05979 25-600): T1 sequence (P05979 25-600)
Procedure, shortened: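 COX-1 radiolabelled arachidonic acid (0.5 μM) assay: hematin-reconstituted enzyme at 5.4 nM, 8 s reaction at 37 °C, radio-TLC. Buffers were Tris·HCl at pH 8.5, 8.0 and 7.4, and sodium phosphate at pH 8.0, 7.4 and 6.6, all with 500 μM phenol. Compound was present at 0.5 or 1.0 mM final. Activity was expressed as % of the uninhibited control in the same buffer and pH. Significance was tested by Student t-test.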

[8] = biological target: T4, soybean lipoxygenase-1 (sLOX-1) (Glycine max, UniProt P08170); experiment: Inhibition of sLOX-1; type: biochemical; conditions: up to 0.25 mM
T4 sequence (P08170 1-839): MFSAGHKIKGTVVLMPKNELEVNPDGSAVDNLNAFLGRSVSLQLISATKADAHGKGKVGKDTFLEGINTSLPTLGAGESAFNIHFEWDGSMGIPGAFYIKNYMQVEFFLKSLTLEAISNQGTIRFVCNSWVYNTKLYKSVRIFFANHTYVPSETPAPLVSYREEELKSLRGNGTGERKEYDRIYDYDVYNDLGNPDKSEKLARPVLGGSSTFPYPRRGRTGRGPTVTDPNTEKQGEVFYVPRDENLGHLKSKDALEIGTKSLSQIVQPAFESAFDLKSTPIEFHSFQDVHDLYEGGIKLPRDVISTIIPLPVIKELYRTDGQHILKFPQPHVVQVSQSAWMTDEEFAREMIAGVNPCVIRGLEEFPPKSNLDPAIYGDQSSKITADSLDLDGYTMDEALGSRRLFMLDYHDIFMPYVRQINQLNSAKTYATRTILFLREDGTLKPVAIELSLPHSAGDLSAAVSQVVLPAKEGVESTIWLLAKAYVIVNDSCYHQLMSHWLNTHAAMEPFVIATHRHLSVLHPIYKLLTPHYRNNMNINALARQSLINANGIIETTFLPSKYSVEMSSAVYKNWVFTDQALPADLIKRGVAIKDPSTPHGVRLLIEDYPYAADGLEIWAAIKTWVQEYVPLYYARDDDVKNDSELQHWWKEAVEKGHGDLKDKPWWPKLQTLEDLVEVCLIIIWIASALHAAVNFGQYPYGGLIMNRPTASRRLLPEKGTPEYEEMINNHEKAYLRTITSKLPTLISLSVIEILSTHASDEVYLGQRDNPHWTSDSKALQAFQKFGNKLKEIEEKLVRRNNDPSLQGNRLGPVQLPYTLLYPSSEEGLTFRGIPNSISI
Procedure, shortened: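 Soybean LOX-1 was purified from a commercial preparation. Linoleic acid (20 μM) was in 100 mM borate pH 9.2. Compound was added from ethanol at […] final (<5% ethanol), then enzyme at 3 nM final. Initial rates (<10% conversion) were followed at 234 nm as 13-HPODE formation. Rates were expressed relative to no-compound controls, 4–6 values per point, and IC50 was derived.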

Row | pKa [4] | Epa @ pKa [6] [V] | pH-dependence of oCOX-1 inhibition (oCOX-1) | increase in peroxidase activity of oCOX-1 (oCOX-1 peroxidase) | SMILES | IP [1] [kcal/mol] | O–H BDE [1] [kcal/mol] | stability under ambient conditions [2] | kinh [5] | also measured
1 |  |  |  |  | CN(C)c1ccc(O)cc1 [4a, reference compound] | 157.7 | 76.0 | too unstable |  | 
2 | 9.27 | 0.12 |  |  | CN(C)c1ccc(O)cn1 [5a] | 164.6 | 77.0 | quite stable | 4.8 × 10^6 ^d M^−1 s^−1 | O–H BDE lower than in 2 and 3 [3]: 5 to 6 kcal/mol; oCOX-1 inhibition (prostaglandin biosynthesis), fold more effective than ApAP (ovine COX-1): ca. 12 fold; effect on ATP production (HepG2 cells; HepG2, 24 h, by 500 μM exposure): eliminating ATP production; intracellular ATP levels, fold control levels (HepG2 cells; 10 μM): ca. 1.75 fold; cytotoxicity in preliminary HepG2 viability assays (HepG2 cells; HepG2 cell culture): relatively toxic; effect on peroxidase activity at higher concentration (oCOX-1 peroxidase; above 100 μM): abolishes peroxidase activity; peroxidase activation at low concentration (oCOX-1 peroxidase): greater peroxidase activation
3 | 8.18 | 0.31 |  |  | CN(C)c1ncc(O)cn1 [6a] | 174.6 | 78.3 | quite stable | 1.1 × 10^6 ^d M^−1 s^−1 | O–H BDE lower than in 2 and 3 [3]: 5 to 6 kcal/mol; oCOX-1 inhibition (prostaglandin biosynthesis), fold more effective than ApAP (ovine COX-1): ca. 12 fold; decrease of total intracellular ATP concentration compared to control (HepG2 cells; HepG2, 24 h): 31.3 ± 1.0%; intracellular ATP concentration relative to control (HepG2 cells; HepG2, 24 h, beyond 1 mM): at or above the control; intracellular ATP levels, fold control levels (HepG2 cells; 100 μM): ca. 1.8 fold; peroxidase activation at low concentration (oCOX-1 peroxidase): greater peroxidase activation
4 |  |  |  |  | Cc1cc(C(C)(C)C)c(O)c(C(C)(C)C)c1 [BHT, butylated hydroxytoluene] |  |  |  |  | kinh [7]: 140000 M⁻¹ s⁻¹
5 |  | 0.32 | did not change significantly | 11 fold | CC(=O)Nc1ccc(O)cc1 [compound 1, Acetaminophen, reference compound] |  |  |  | 500000 M⁻¹ s⁻¹ | IC50 (ovine COX-1): 250 µM; kinh ([5]; listed as ApAP): 500000 M⁻¹ s⁻¹; inhibition rate constant, fold larger than that of BHT ([5]; relative to BHT): ~4 fold; decrease of total intracellular ATP concentration compared to control (HepG2 cells; HepG2, 24 h): 24.8 ± 1.0%; inhibition of sLOX-1 [8]: does not inhibit
6 | 8.28 | 0.48 | markedly improved at higher pH | only slightly | CC(=O)Nc1ccc(O)cn1 [compound 2] |  |  |  | 40000 M⁻¹ s⁻¹ | oCOX-1 inhibition, fold less effective than 1 (ovine COX-1): ca. 1.6 fold; inhibition rate constant, fold lower than for 1 [5]: 12.5 fold
7 | 5.89 | 1.02 | markedly improved at higher pH | only slightly | CC(=O)Nc1ncc(O)cn1 [compound 3] |  |  |  | 10000 M⁻¹ s⁻¹ | oCOX-1 inhibition, fold less effective than 1 (ovine COX-1): ~3 fold; inhibition rate constant, fold lower than for 1 [5]: 50 fold
8 |  |  |  |  | Cc1c(C)c2c(c(C)c1O)CC[C@@](C)(CCC[C@H](C)CCC[C@H](C)CCCC(C)C)O2 [α-tocopherol] |  |  |  |  | kinh [7]: 3.2e+06 M⁻¹ s⁻¹
